The target in assay [1] is T1, Cannabinoid receptor 2 (Homo sapiens, UniProt P34972). Briefly: Agonist activity at human CB2 receptor expressed in CHO cells assessed as inhibition of forskolin-induced cAMP release. The assay is classed as functional, cell-based. The method in brief: (§1)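 CHO cells stably expressing human CB2, 5000 cells/well, incubated overnight at 37 °C. Compounds added in stimulation buffer with 1 mM IBMX, 0.25% BSA and forskolin, 30 min at 37 °C. cAMP read after lysis with a commercial kit. 100% is set by forskolin-stimulated cAMP versus the level under 200 nM CP-55940. Efficacy is relative to CP-55940, which is run twice per plate. EC50 from a four-parameter logistic fit. Each compound tested in triplicate, at least three times; mean reported.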

The target of assay [2] is T1, Cannabinoid receptor 2. Briefly: Agonist activity at human CB2 receptor expressed in CHO cells assessed as inhibition of forskolin-induced cAMP release relative to CP-55940. The assay is classed as functional, cell-based. The method in brief:
as §1

Another assay is filed under the species Homo sapiens. Briefly: Selectivity ratio of EC50 for human CB1 receptor to EC50 for human CB2 receptor. An outline of the steps:
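Inhibition is normalised to 200 nM CP-55940. EC50 from a four-parameter logistic fit. Each compound tested in triplicate, at least three times.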

Assay [3] addresses T1, Cannabinoid receptor 2. Briefly: Displacement of [3H]CP-55940 form human CB2 receptor transfected in HEK cells. The assay is classed as cell-based, HEK293. An outline of the steps: (§2)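 Compounds tested at 1×10^-5 to 1×10^-10 M. Competition with [³H]-CP55940 or [³H]-Win55212 at 4 nM final. IC50 is 50% inhibition of specific binding, from a four-parameter logistic fit.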
A general note: Loss of bound radioactivity is the signal in a displacement assay; it reports binding, not function.

Assay [4] deals with T1, Cannabinoid receptor 2. Briefly: Displacement of [3H]Win55212 form human CB2 receptor transfected in HEK cells. The assay is classed as cell-based, HEK293. The method in brief:
as §2

In assay [5] the test system is Mus musculus. Briefly: Antiinflammatory activity in BALB/c mouse assessed as inhibition of zymosan-induced paw edema at 30 mg/kg, po administered 60 mins before zymosan challenge measured after 3 hrs relative to control. Details: scale not given: the % may be the effect or the level left. The assay is classed as functional. The method in brief: (§3)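 Male Balb/c mice, 6–10 weeks old. Compound given orally in 95% PEG400/5% Tween 80 about 60 min before 0.5% zymosan in 0.9% saline, injected dorsal metatarsally into each hind paw. Paw volume measured by water plethysmometry before challenge and 3 h after. Inhibition of swelling is relative to vehicle-dosed mice, six per group.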

In assay [6] the target is T1, Cannabinoid receptor 2. Briefly: Displacement of [3H]CP-55940 form human CB2 receptor transfected in HEK cells at 50 nM. The assay is classed as cell-based. The conditions noted are these: HEK293.
For assay [7], the target named is T1, Cannabinoid receptor 2. Briefly: Inverse agonist activity at human CB2 receptor expressed in CHO cells assessed as change in forskolin-induced cAMP release. The assay is classed as functional, cell-based. Conditions: filed as inverse agonist. The method in brief:
as §1

Assay [8] deals with Mus musculus. Briefly: Antiinflammatory activity in BALB/c mouse assessed as inhibition of zymosan-induced paw edema at 100 mg/kg, po administered 60 mins before zymosan challenge measured after 3 hrs relative to control. The assay is classed as functional. Details: scale not given: the % may be the effect or the level left. The method in brief:
as §3

This note sets out measurements from ChEMBL document CHEMBL1153325, “Morpholine containing CB2 selective agonists” (Bioorg Med Chem Lett, 2009).

SMILES strings stand for the structures. The source made the active and inactive calls. No cut-off for these calls is given here. Some results are limits rather than exact numbers.

T1 sequence (P34972 whole entry): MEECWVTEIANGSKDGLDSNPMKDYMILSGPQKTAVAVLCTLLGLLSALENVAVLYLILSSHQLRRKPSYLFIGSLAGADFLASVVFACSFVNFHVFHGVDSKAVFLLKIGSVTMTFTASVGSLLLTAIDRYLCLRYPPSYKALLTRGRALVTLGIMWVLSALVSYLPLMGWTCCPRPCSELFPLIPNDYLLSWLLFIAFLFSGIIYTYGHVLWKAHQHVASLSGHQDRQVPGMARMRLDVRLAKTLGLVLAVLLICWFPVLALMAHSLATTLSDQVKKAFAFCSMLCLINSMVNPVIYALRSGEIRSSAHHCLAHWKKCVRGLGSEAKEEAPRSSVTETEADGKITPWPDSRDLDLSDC

Broadly, the EC50 is the midpoint of the concentration-response curve. In the case of `Cc1ccc(Cl)c(-c2ccc(CN3CCO[C@@H](c4ccccc4)C3)cc2)c1`, the half-maximal effective concentration (EC50) on Cannabinoid receptor 2 [1] was 3 nM. Further, the Efficacy on Cannabinoid receptor 2 [2] worked out at 73%. Besides, the Ratio EC50 in the assay listed under Homo sapiens amounted to 781.

For the compound `Clc1ccccc1-c1ccc(CN2CCO[C@@H](c3ccccc3)C2)cc1`, the EC50 on Cannabinoid receptor 2 [1] turned out to be 25 nM. Further, the Efficacy at Cannabinoid receptor 2 [2] turned out to be 51%. Also, the Ratio EC50 in the assay filed under Homo sapiens worked out at 306.

For the compound `Clc1cccc(Nc2ccc(CN3CCO[C@@H](c4ccccc4)C3)cn2)c1Cl`, the 50% effective concentration (EC50) on Cannabinoid receptor 2 [1] was 1600 nM. Further, the Efficacy on Cannabinoid receptor 2 [2] is 70%. Besides, the Ratio EC50 in the assay listed under Homo sapiens was over 10.

Regarding `c1ccc(-c2ccc(Nc3ccc(CN4CCO[C@@H](c5ccccc5)C4)cn3)cc2)cc1`, the EC50 at Cannabinoid receptor 2 [1] is over 20000 nM.

Turning to `Cc1ccc(Nc2ccc(CN3CCO[C@@H](c4ccccc4)C3)cn2)cc1`, the EC50 at Cannabinoid receptor 2 [1] was found to be 100 nM. Also, at Cannabinoid receptor 2 [2], the Efficacy came to 80%. In the assay filed under Homo sapiens, the Ratio EC50 is over 200.

In general, Ki refers to a measure of affinity in units of concentration, obtained from inhibition or displacement. Turning to `Clc1cccc(-c2ccc(CN3CCO[C@@H](c4ccccc4)C3)cc2)c1Cl`, the EC50 at Cannabinoid receptor 2 [1] stood at 6 nM. Besides, the Efficacy on Cannabinoid receptor 2 [2] was determined as 77%. In addition, the Ratio EC50 in the assay listed under Homo sapiens was 960. For the same compound, the Ki was 312 nM on Cannabinoid receptor 2 [3] and 104 nM on Cannabinoid receptor 2 [4]. In the assay with Mus musculus [5], the Activity is 54%.

As for `c1ccc(Oc2ccc(CN3CCO[C@@H](c4ccccc4)C3)cc2)cc1`, the EC50 on Cannabinoid receptor 2 [1] was 15000 nM. For the same compound, at Cannabinoid receptor 2 [2], the Efficacy was determined as 100%.

For `FC(F)(F)c1ccccc1-c1ccc(CN2CCO[C@@H](c3ccccc3)C2)cc1`, the concentration giving a half-maximal response (EC50) on Cannabinoid receptor 2 [1] is 40 nM. Moreover, the Efficacy at Cannabinoid receptor 2 [2] was determined as 50%. The Ratio EC50 in the assay listed under Homo sapiens amounted to 250.

On to `CN(C)c1ccc(Nc2ccc(CN3CCO[C@@H](c4ccccc4)C3)cn2)cc1`, for which the 50% effective concentration (EC50) on Cannabinoid receptor 2 [1] was over 20000 nM.

Consider `FC(F)(F)c1ccccc1-c1ccc(CN2CCCC(c3ccccc3)C2)cc1` (racemic), for which, on Cannabinoid receptor 2 [1], the concentration for a half-maximal effect (EC50) turned out to be 30 nM. For the same compound, the Efficacy at Cannabinoid receptor 2 [2] stood at 57%. Moreover, the Ratio EC50 in the assay filed under Homo sapiens was found to be 195.

`FC(F)(F)c1ccccc1-c1ccc(CN2CCOC(c3ccccc3)C2)cc1` (racemic): at Cannabinoid receptor 2 [1], the EC50 worked out at 330 nM. Besides, the Efficacy at Cannabinoid receptor 2 [2] came to 50%. The Ratio EC50 in the assay filed under Homo sapiens was over 60.

On to `Clc1ccc(Nc2ccc(CN3CCO[C@@H](c4ccccc4)C3)cn2)cc1Cl`, for which the half-maximal effective concentration (EC50) on Cannabinoid receptor 2 [1] came out at 50 nM. Moreover, the Efficacy at Cannabinoid receptor 2 [2] worked out at 80%. In addition, the Ratio EC50 in the assay filed under Homo sapiens is over 400.

With `c1ccc(Nc2ccc(CN3CCO[C@@H](c4ccccc4)C3)cc2)cc1`, the 50% effective concentration (EC50) on Cannabinoid receptor 2 [1] turned out to be 615 nM. Also, on Cannabinoid receptor 2 [2], the Efficacy was found to be 60%. Moreover, the Ratio EC50 in the assay listed under Homo sapiens is over 30.

Regarding `Clc1cccc(Nc2ccc(CN3CCO[C@@H](c4ccccc4)C3)cn2)c1`, the EC50 at Cannabinoid receptor 2 [1] stood at 200 nM. The Efficacy at Cannabinoid receptor 2 [2] was 80%. The Ratio EC50 in the assay filed under Homo sapiens was over 100.

Take `Fc1ccc(Nc2ccc(CN3CCO[C@@H](c4ccccc4)C3)cn2)cc1`: the EC50 on Cannabinoid receptor 2 [1] came out at 35 nM. Besides, on Cannabinoid receptor 2 [2], the Efficacy was 70%.

With `Clc1ccccc1Nc1ccc(CN2CCO[C@@H](c3ccccc3)C2)cn1`, the EC50 at Cannabinoid receptor 2 [1] came to 30 nM. Further, on Cannabinoid receptor 2 [2], the Efficacy is 80%. Moreover, in the assay filed under Homo sapiens, the Ratio EC50 amounted to 250.

Regarding `CN(Cc1ccc(-c2ccccc2C(F)(F)F)cc1)CC(O)c1ccccc1` (racemic), at Cannabinoid receptor 2 [6], the result was Active. In addition, on Cannabinoid receptor 2 [1], the EC50 worked out at 2 nM. In addition, the Efficacy on Cannabinoid receptor 2 [2] turned out to be 95%. Also, the Ratio EC50 in the assay listed under Homo sapiens amounted to 120.

Regarding `FC(F)(F)c1ccccc1-c1ccc(CN2CCO[C@H](c3ccccc3)C2)cc1`, at Cannabinoid receptor 2 [7], the Activity result was “Inverse agonist”.

On to `O=C(NCC1CCOCC1)c1cnc(Nc2ccc(Cl)cc2Cl)nc1C(F)(F)F` [GW842166X], for which the half-maximal effective concentration (EC50) on Cannabinoid receptor 2 [1] was found to be 350 nM. Besides, the Efficacy on Cannabinoid receptor 2 [2] was determined as 90%. Besides, the Ratio EC50 in the assay listed under Homo sapiens is over 60. Moreover, the inhibition constant Ki at Cannabinoid receptor 2 [3] is over 5000 nM; at Cannabinoid receptor 2 [4], over 10000 nM.

Regarding `CC(C)c1ccc(Nc2ccc(CN3CCO[C@@H](c4ccccc4)C3)cn2)cc1`, the 50% effective concentration (EC50) on Cannabinoid receptor 2 [1] is over 20000 nM.

For the compound `N#Cc1ccccc1-c1ccc(CN2CCO[C@@H](c3ccccc3)C2)cc1`, the EC50 at Cannabinoid receptor 2 [1] is 3 nM. Moreover, the Efficacy at Cannabinoid receptor 2 [2] worked out at 56%. Besides, in the assay listed under Homo sapiens, the Ratio EC50 is 715.

With `c1ccc(Nc2ccc(CN3CCO[C@@H](c4ccccc4)C3)cn2)cc1`, the concentration giving a half-maximal response (EC50) on Cannabinoid receptor 2 [1] was determined as 140 nM. Further, the Efficacy on Cannabinoid receptor 2 [2] was 70%. Moreover, in the assay listed under Homo sapiens, the Ratio EC50 was over 150.

Consider `COc1ccc(Nc2ccc(CN3CCO[C@@H](c4ccccc4)C3)cn2)cc1`, for which the EC50 at Cannabinoid receptor 2 [1] stood at 65 nM. For the same compound, on Cannabinoid receptor 2 [2], the Efficacy stood at 90%. The Ratio EC50 in the assay listed under Homo sapiens was over 310.

`Clc1ccc(Nc2ccc(CN3CCO[C@@H](c4ccccc4)C3)cn2)cc1`: the EC50 on Cannabinoid receptor 2 [1] is 30 nM. The Efficacy on Cannabinoid receptor 2 [2] is 80%. For the same compound, in the assay listed under Homo sapiens, the Ratio EC50 was over 670.

In the case of `Clc1ccc(Nc2ccc(CN3CCO[C@@H](c4ccccc4)C3)cn2)c(Cl)c1`, on Cannabinoid receptor 2 [1], the half-maximal effective concentration (EC50) turned out to be 10 nM. At Cannabinoid receptor 2 [2], the Efficacy was 100%. Also, in the assay listed under Homo sapiens, the Ratio EC50 is over 2000. Also, the inhibitory constant (Ki) at Cannabinoid receptor 2 [3] was over 10000 nM; at Cannabinoid receptor 2 [4], 2650 nM. Further, the Activity in the assay on Mus musculus [8] turned out to be 85%.
